High-throughput results deposited in PubChem by several laboratories.
UPR XBP1 act = adaptive UPR (XBP1) activation. activation, % at 20 µM. CHO-XBP1 luciferase reporter, IRE1-XBP1 UPR activation, luminescence; percent of tunicamycin response, DMSO as zero. 330,000 compounds, 0.33% hits;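 active means versus positive control, 20 µM dose yields 30% or more activation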;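 further: 100% = tunicamycin at 10 µg/mL and 0% = DMSO only wells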
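Assay system: CHO-XBP1 luciferase reporter cells; Schedule: 6 h treatment, 37 °C; Detection: glow luminescence from Steady-Glo reagent; Benchmarks: high control tunicamycin 10 µg/mL final, low control DMSO vehicle only.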
Dynein transport = blocks dynein driven cargo transport along microtubules; 3617.4 mouse cells, GR-EGFP nuclear translocation imaging; test concentration mostly 20 µM; stimulated with dexamethasone, 1 µM; hits give low values; z-score, hits read low; 220,000 compounds, 0.47% hits;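 active means plate z-score of nuclear minus cytoplasmic receptor signal below a set negative limit, without overly bright fluorescence or cell loss, cut at about -3.5 in these data, passing the limit was not always enough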;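 further: z-score of nuclear minus cytoplasmic ring GR-EGFP intensity difference per well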
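Medium: Induction medium lacking tetracycline, stripped serum | Probe or stimulus: 1.0 µM final dexamethasone stimulus | Schedule: 48 h induction, then 1 h compound, then 30 min agonist, 37 °C | Signal: Automated 10x imaging of fixed Hoechst-stained cells | Evaluation: Per-cell GR-EGFP intensity, nucleus versus surrounding cytoplasmic ring, well-averaged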
UPR CHOP act = activators of apoptotic arm of unfolded protein response (CHOP); CHO-CHOP luciferase reporter, UPR activation, luminescence; percent of tunicamycin response over DMSO baseline; activation, % at 10 µM; 330,000 compounds, 0.34% hits;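 active means at 10 µM dose, activation of 40% or more, normalized to positive control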;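 further: 100% = tunicamycin at 10 µg/mL and 0% = DMSO alone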
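assay system = CHO CHOP reporter cells | amount = 500 CHO-CHOP cells per well | buffer or medium = F12 with 10% FBS | incubation = 16-18 h cell attachment, then 6 h compound exposure, 37 °C | detection = luminescence read with Steady-Glo | read-out = percent activation relative to tunicamycin control | controls = tunicamycin high control, DMSO low control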
CHOP inhibitor = inhibitors of CHOP induction in ER stress response; 220,000 compounds, 3.8% hits; inhibition, % at 10 µM; CHO-K1 CHOP-promoter luciferase, tunicamycin-induced, 15-18 h; AID 2732;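 active means compounds that reduced the stress-induced luciferase reporter signal by more than about 70% of percent inhibition, limit read from the data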;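 further: 0% = tunicamycin plus vehicle and 100% = wells without tunicamycin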
L major viab = Leishmania major promastigote growth inhibition. Leishmania major promastigotes, resazurin fluorescence viability. inhibition, % at 10 µM. 200,000 compounds, 9% hits; in the data active means inhibition above about 50%;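 further: promastigotes grown with compound for 44 hours at 28 °C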
T cruzi repl = T. cruzi replication inhibition; AID 1885; inhibition, % (concentration not given with the values); T. cruzi beta-gal in NIH3T3, luminescence, 90 h; 300,000 compounds, 1.4% hits;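 active means mean inhibition across valid replicates above about 55%, limit read from the data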;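 further: signal also drops with host cell toxicity which is not excluded here; 0% = plate median of DMSO wells and 100% = zero luminescence signal; higher percent means less beta-gal luminescence so fewer parasites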
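Material: NIH/3T3 host cells with β-galactosidase reporter T. cruzi; Input: 5,000 host fibroblasts per well; Medium: DMEM, 2% fetal bovine serum; Compound: 50 nL DMSO compound solution per well; Schedule: 3 h host attachment, then at least 90 h co-culture; Detection: luminescent β-galactosidase signal after 60 min lysis.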
Dynein inh conf = dynein cargo transport inhibition, confirmation; calls only at 20 µM; shares compounds with Dynein transport; 1,000 compounds, 69% hits; 3617.4 GR-EGFP nuclear translocation imaging, dexamethasone-induced;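 active means inhibition of receptor movement into the nucleus at or above a set limit in both runs, with normal cell brightness and cell count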;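 further: dexamethasone at 1 µM final in well for 30 min; nuclear minus cytoplasmic GR-EGFP mean intensity difference in channel 2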
* marks the source's active call; other numbers are inactive results; i = inactive; ? = inconclusive; . = not tested or not shown; + = active, no number. The full list was thinned out, with hits kept by preference.

SMILES	UPR XBP1 act	Dynein transport	UPR CHOP act	CHOP inhibitor	L major viab	T cruzi repl	Dynein inh conf
CNC(=S)Nc1cc(Cl)ccc1Oc1ccccc1	1.2	-0.537	-1.2	19.4	2.1	2.2	.
O=C(NC(O)C(=O)c1ccc(F)cc1)c1ccc(F)cc1 (stereo unspecified)	-1.3	.	0.7	.	.	-4.1	.
COCc1nc(-c2ccc(-c3ccc(OC)cc3)nc2OC)no1	4.0	-0.458	3.0	31.1	-2.3	-10.6	.
COc1ccc(S(=O)(=O)NC(C)C)cc1C(=O)N1CCOCC1	-0.3	-1.12	0.0	-3.9	1.7	-10.1	.
COc1ccc(N(C(=O)CCl)C(C(=O)NCCc2ccccc2)c2cccs2)cc1Cl (stereo unspecified)	.	-4.76*	.	109.7*	100.4*	62.6*	+
COCCN(CC(=O)NC1CCCCC1)C(=O)/C=C/C(=O)c1ccc(OC)cc1O	.	-3.69*	.	108.4*	1.3	21.1	+
CCC(C)(C)C1CCC(=NNC(=S)Nc2cccnc2)CC1 (stereo unspecified)	-1.7	0.231	-0.6	-7.7	0.2	-6.8	.
COc1ccccc1-[n+]1c(C)cc(/C=C2\Sc3ccccc3N2C)cc1C	2.5	-5	13.4	81.8*	.	56.3*	+
O=C(CSc1nc2nn(-c3ccccc3)c(=O)c-2c2n1CCCCC2)Nc1ccc(F)c(F)c1	-3.5	.	6.7	.	.	.	.
O=C(NCCCN1CCCCCC1)c1ccc2c(Cl)c3c(nc2c1)CCCC3	-1.3	-3.68*	0.0	57.9	73.0*	6.5	+
O=C(CSc1nnc(COc2ccc(Cl)cc2)o1)N1CCOCC1	-4.8	-1.06	2.4	-2.2	-1.0	-4.3	.
CCOC(=O)c1ccc(NC(=S)NCCCN2CCCCC2)cc1	1.4	-0.129	0.2	42.3	19.9	18.1	.
CC(=O)n1cc(N(C(=O)CCl)c2ccccc2)c2ccccc21	-7.0	-4.53*	-3.5	107.0*	.	11.2	+
COc1cc(C(=O)N2CCN(c3ccccn3)CC2)cc(OC)c1OC	-3.2	.	0.7	.	.	-3.7	.
O=c1c2ccccc2nc(/C=C/c2ccccc2)n1CCCO	-0.9	.	2.0	.	.	-2.7	.
CN1C(=O)C(O)(CC(=O)/C=C\c2ccc3c(c2)OCO3)c2ccccc21 (stereo unspecified)	-2.0	-4.55*	-0.9	58.6	26.9	-23.8	+
O=C(NCc1ccc(F)cc1)C1CCCN(C(=O)NCc2ccccc2)C1 (stereo unspecified)	-4.4	.	-0.2	.	.	-6.9	.
CCN(CC)Cc1cc(O)c(CN(CC)CC)cc1O	.	-4.88*	.	-80.2	1.6	-0.7	+
Cc1cccc(NC(=O)CCC(=O)OCC(=O)c2ccc(Oc3ccc([N+](=O)[O-])cc3)cc2)c1	-3.6	-4.38*	4.3	10.1	-6.4	-11.7	?
CCOC(=O)c1c(NC(=O)CCl)sc(CN(C)C)c1-c1ccccc1	1.1	-5.2*	35.3	-180.3	90.7*	-0.6	+
Cc1ccccc1-c1cc(C(=O)NCC2CC2)nn1CC1CC(c2cccc([N+](=O)[O-])c2)=NO1 (stereo unspecified)	-4.3	.	4.8	.	.	.	.
O=C1CC(C(=O)N2CCc3ccccc32)CN1c1ccccc1 (stereo unspecified)	-1.7	.	-2.1	.	.	-6.7	.
Cc1cccn2c(Nc3ccccc3)c(-c3ccccn3)nc12	1.9	-1.86	3.5	-70.5	36.0	4.7	.
Clc1ccc(-n2nnnc2-c2cnc3ccc(Cl)cc3c2-c2ccccc2)cc1	5.0	0.654	0.8	19.5	.	43.9	.
CS(=O)(=O)c1ccc(C(=O)OCc2nnc(-c3ccc(Cl)cc3)o2)cc1[N+](=O)[O-]	2.6	-5.59*	2.4	79.2*	-12.8	10.0	+
O=[N+]([O-])c1ccc(Sc2nccn2Cc2ccccc2)c([N+](=O)[O-])c1	5.3	-4.57*	2.9	-4.5	100.7*	65.0*	+
N#C/C(C(=O)c1ccccc1)=C1/SC=C(N)N1c1ccccc1	.	-4.36	.	-7.5	-1.7	.	i
CSc1ccc(CN(C)CC(=O)Nc2c(F)cccc2F)cc1	-1.9	-0.443	-1.7	22.2	-5.7	9.3	.
